Test results: the M2OR odorant receptor database
Positions count from the first letter of the chain named.

Tests used:
Conditions in all cases: stereoisomer not certain
OR4F17 (Homo sapiens) = molecular target: T1, OR4F17 (Homo sapiens) (UniProt Q8NGA8)
T1 sequence (whole entry): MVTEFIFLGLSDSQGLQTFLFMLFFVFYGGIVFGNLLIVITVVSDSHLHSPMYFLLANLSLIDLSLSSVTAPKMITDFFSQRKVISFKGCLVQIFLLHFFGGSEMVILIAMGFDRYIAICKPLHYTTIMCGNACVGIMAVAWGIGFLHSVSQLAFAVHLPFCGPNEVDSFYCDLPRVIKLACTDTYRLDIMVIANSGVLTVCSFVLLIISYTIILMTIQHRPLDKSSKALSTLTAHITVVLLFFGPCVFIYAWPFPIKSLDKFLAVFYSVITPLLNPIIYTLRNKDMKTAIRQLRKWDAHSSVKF
Procedure, shortened: (§1)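 Transient luciferase assays in mammalian cell lines were common, though methods varied by source. The values come from published papers and their supplementary material, with extra details from the original authors when needed. Responsive refers to a measured signal the original authors judged statistically different from baseline, and non-responsive (inactive) to the remainder.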

OR4F21 (Homo sapiens) = molecular target: T2, OR4F21 (Homo sapiens) (UniProt O95013)
T2 sequence (whole entry): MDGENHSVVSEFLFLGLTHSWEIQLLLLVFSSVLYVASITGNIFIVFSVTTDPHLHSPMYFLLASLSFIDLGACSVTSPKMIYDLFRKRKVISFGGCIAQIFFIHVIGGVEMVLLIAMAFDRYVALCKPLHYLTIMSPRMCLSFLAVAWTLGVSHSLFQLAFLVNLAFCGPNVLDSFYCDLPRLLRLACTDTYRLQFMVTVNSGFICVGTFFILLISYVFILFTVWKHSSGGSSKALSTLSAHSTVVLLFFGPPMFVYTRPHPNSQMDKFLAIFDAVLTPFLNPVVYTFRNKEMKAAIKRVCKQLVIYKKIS
Procedure, shortened: as §1

OR4F3 (Homo sapiens) = molecular target: T3, OR4F3 (Homo sapiens) (UniProt Q6IEY1)
T3 sequence (whole entry): T2 sequence (whole entry) with F44L, I107V, K310R
Procedure, shortened: as §1

OR4F3 R310K = test system: OR4F3 R310K
Procedure, shortened: as §1

OR4F3 V107I = test system: OR4F3 V107I
Procedure, shortened: as §1

OR4F4 (Homo sapiens) = molecular target: T4, OR4F4 (Homo sapiens) (UniProt Q96R69)
T4 sequence (whole entry): T1 sequence (whole entry) with G15E, R221C, Q293R
Procedure, shortened: as §1

OR4F5 (Homo sapiens) = molecular target: T5, OR4F5 (Homo sapiens) (UniProt Q8NH21)
T5 sequence (whole entry): T1 sequence (whole entry) with G15E, A141T, P160L
Procedure, shortened: as §1

OR4F5 T141A Q293R = test system: T6, OR4F5 T141A Q293R
T6 sequence (whole entry): T1 sequence (whole entry) with G15E, P160L, Q293R
Procedure, shortened: as §1

OR4F6 (Homo sapiens) = molecular target: T7, OR4F6 (Homo sapiens) (UniProt Q8NGB9)
T7 sequence (whole entry): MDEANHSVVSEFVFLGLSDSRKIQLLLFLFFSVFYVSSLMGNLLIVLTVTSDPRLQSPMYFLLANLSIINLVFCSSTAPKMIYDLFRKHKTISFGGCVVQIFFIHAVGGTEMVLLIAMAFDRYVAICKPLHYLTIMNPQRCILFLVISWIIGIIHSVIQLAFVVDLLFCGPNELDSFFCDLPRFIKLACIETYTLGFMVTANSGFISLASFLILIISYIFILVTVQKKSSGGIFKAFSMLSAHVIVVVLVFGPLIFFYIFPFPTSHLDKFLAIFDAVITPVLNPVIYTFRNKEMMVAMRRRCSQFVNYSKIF
Procedure, shortened: as §1

OR4K1 (Homo sapiens) = molecular target: T8, OR4K1 (Homo sapiens) (UniProt Q8NGD4)
T8 sequence (whole entry): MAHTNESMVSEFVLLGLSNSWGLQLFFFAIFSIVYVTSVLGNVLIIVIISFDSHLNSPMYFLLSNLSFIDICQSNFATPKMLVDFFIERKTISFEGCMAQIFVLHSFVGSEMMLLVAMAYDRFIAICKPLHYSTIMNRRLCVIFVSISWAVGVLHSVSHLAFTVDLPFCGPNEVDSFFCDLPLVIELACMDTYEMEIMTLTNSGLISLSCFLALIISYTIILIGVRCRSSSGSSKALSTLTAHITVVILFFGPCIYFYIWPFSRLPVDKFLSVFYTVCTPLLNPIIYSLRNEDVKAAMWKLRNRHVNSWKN
Procedure, shortened: as §1

Measured: odorant receptor agonist call;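 note: active if original authors judged signal statistically different from baseline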

Sequence of OR4F3 V107I (as listed by the source, stated change not applied): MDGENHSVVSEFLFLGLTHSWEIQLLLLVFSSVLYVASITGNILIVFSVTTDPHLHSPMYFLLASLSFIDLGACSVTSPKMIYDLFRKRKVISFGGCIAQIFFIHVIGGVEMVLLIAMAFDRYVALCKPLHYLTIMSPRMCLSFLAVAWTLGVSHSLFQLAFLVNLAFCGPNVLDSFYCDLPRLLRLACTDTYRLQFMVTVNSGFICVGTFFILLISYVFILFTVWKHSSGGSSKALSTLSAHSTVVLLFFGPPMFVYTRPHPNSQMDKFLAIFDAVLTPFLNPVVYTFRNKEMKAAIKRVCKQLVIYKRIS
Sequence of OR4F3 R310K (as listed by the source, stated change not applied): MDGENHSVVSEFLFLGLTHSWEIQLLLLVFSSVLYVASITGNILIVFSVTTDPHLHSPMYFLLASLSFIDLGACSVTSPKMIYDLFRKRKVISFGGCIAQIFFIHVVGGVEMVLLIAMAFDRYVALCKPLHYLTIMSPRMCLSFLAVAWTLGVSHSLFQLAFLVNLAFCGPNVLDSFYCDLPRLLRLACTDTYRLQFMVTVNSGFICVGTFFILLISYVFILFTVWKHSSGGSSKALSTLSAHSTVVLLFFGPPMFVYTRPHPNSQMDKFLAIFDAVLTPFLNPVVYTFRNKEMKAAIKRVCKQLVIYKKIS

CCCCCCC=CCCC=O
inactive: OR4F17 (Homo sapiens) | OR4F21 (Homo sapiens) | OR4F3 (Homo sapiens) | OR4F3 R310K | OR4F3 V107I | OR4F4 (Homo sapiens) | OR4F5 (Homo sapiens) | OR4F5 T141A Q293R | OR4F6 (Homo sapiens) | OR4K1 (Homo sapiens)

CC1=C(O)C(=O)OC1C (stereo not given)
inactive: OR4F17 (Homo sapiens) | OR4F21 (Homo sapiens) | OR4F3 (Homo sapiens) | OR4F4 (Homo sapiens) | OR4F5 (Homo sapiens) | OR4F5 T141A Q293R | OR4F6 (Homo sapiens) | OR4K1 (Homo sapiens)

CCCC(S)CCOC(C)=O (stereo not given)
inactive: OR4F17 (Homo sapiens) | OR4F21 (Homo sapiens) | OR4F3 (Homo sapiens) | OR4F4 (Homo sapiens) | OR4F5 (Homo sapiens) | OR4F5 T141A Q293R | OR4F6 (Homo sapiens) | OR4K1 (Homo sapiens)

Cc1cnc(C)c(C)n1
inactive: OR4F17 (Homo sapiens) | OR4F21 (Homo sapiens) | OR4F3 (Homo sapiens) | OR4F4 (Homo sapiens) | OR4F5 (Homo sapiens) | OR4F5 T141A Q293R | OR4F6 (Homo sapiens) | OR4K1 (Homo sapiens)

CC1CCCCCCCCCCCCC(=O)C1 (stereo not given)
inactive: OR4F17 (Homo sapiens) | OR4F21 (Homo sapiens) | OR4F3 (Homo sapiens) | OR4F4 (Homo sapiens) | OR4F5 (Homo sapiens) | OR4F6 (Homo sapiens) | OR4K1 (Homo sapiens)

CCCCCC(=O)C(C)C(C)=O (stereo not given)
inactive: OR4F17 (Homo sapiens) | OR4F21 (Homo sapiens) | OR4F3 (Homo sapiens) | OR4F4 (Homo sapiens) | OR4F5 (Homo sapiens) | OR4F6 (Homo sapiens) | OR4K1 (Homo sapiens)

CCCCCC(S)C(C)CO (stereo not given)
inactive: OR4F17 (Homo sapiens) | OR4F21 (Homo sapiens) | OR4F3 (Homo sapiens) | OR4F4 (Homo sapiens) | OR4F5 (Homo sapiens) | OR4F6 (Homo sapiens) | OR4K1 (Homo sapiens)

CCC(S)C(C)CO (stereo not given)
inactive: OR4F17 (Homo sapiens) | OR4F21 (Homo sapiens) | OR4F3 (Homo sapiens) | OR4F4 (Homo sapiens) | OR4F5 (Homo sapiens) | OR4F6 (Homo sapiens) | OR4K1 (Homo sapiens)

CC(CO)CS (stereo not given)
inactive: OR4F17 (Homo sapiens) | OR4F21 (Homo sapiens) | OR4F3 (Homo sapiens) | OR4F4 (Homo sapiens) | OR4F5 (Homo sapiens) | OR4F6 (Homo sapiens) | OR4K1 (Homo sapiens)

CC1=NC(C)C(C)S1 (stereo not given)
inactive: OR4F17 (Homo sapiens) | OR4F21 (Homo sapiens) | OR4F3 (Homo sapiens) | OR4F4 (Homo sapiens) | OR4F5 (Homo sapiens) | OR4F5 T141A Q293R | OR4F6 (Homo sapiens) | OR4K1 (Homo sapiens)

CCC1OC(=O)C(O)=C1C (stereo not given)
inactive: OR4F17 (Homo sapiens) | OR4F21 (Homo sapiens) | OR4F3 (Homo sapiens) | OR4F4 (Homo sapiens) | OR4F5 (Homo sapiens) | OR4F5 T141A Q293R | OR4F6 (Homo sapiens) | OR4K1 (Homo sapiens)

CCCCC(S)C(C)CO (stereo not given)
inactive: OR4F17 (Homo sapiens) | OR4F21 (Homo sapiens) | OR4F3 (Homo sapiens) | OR4F4 (Homo sapiens) | OR4F5 (Homo sapiens) | OR4F6 (Homo sapiens) | OR4K1 (Homo sapiens)

CC1=C(O)C(=O)C(C)O1 (stereo not given)
inactive: OR4F17 (Homo sapiens) | OR4F21 (Homo sapiens) | OR4F3 (Homo sapiens) | OR4F4 (Homo sapiens) | OR4F5 (Homo sapiens) | OR4F5 T141A Q293R | OR4F6 (Homo sapiens) | OR4K1 (Homo sapiens)

CCC1OC(C)=C(O)C1=O (stereo not given)
inactive: OR4F17 (Homo sapiens) | OR4F21 (Homo sapiens) | OR4F3 (Homo sapiens) | OR4F4 (Homo sapiens) | OR4F5 (Homo sapiens) | OR4F5 T141A Q293R | OR4F6 (Homo sapiens) | OR4K1 (Homo sapiens)

CC(=O)c1c(C)c([N+](=O)[O-])c(C(C)(C)C)c([N+](=O)[O-])c1C
inactive: OR4F17 (Homo sapiens) | OR4F21 (Homo sapiens) | OR4F3 (Homo sapiens) | OR4F4 (Homo sapiens) | OR4F5 (Homo sapiens) | OR4F6 (Homo sapiens) | OR4K1 (Homo sapiens)
